The values that follow come from ChEMBL document CHEMBL4715713, “Novel anticancer oridonin derivatives possessing a diazen-1-ium-1,2-diolate nitric oxide donor moiety: Design, synthesis, biological evaluation and nitric oxide release studies” (Bioorg Med Chem Lett, 2016).

A short description of data set [1]: Prodrug release in human Bel-7402 cells assessed as NO release by measuring increase in nitrite/nitrate production at 50 uM measured upto 24 hrs by Griess reagent based assay. It is filed as ADME, cell-based. As to conditions: bel-7402, 24 h. A digest of the protocol: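 Bel-7402 cells were seeded at 15,000/mL and treated in triplicate with each compound at 50 µM for varying times. Nitrate/nitrite in the cell lysates was determined by the Griess assay. Values are the mean of three independent experiments.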
On the technique in general: Nitrite, measured by Griess reagent, commonly stands in for NO production.

The subject of data set [2] is Bel-7402. As to the kind of experiment: Antiproliferative activity against human Bel-7402 cells assessed as reduction in cell viability at 1 uM incubated for 72 hrs by MTT assay relative to control. It is filed as functional. In general terms: Formazan colour is commonly taken as a measure of viable cells.
Data set [3] deals with Bel-7402. The data set is described as follows: Antiproliferative activity against human Bel-7402 cells assessed as reduction in cell viability at 10 uM incubated for 72 hrs by MTT assay relative to control. It is filed as functional.
In data set [4] the test system is Bel-7402. The data set is described as follows: Antiproliferative activity against human Bel-7402 cells assessed as reduction in cell viability incubated for 72 hrs by MTT assay. It is filed as functional, cell-based. The note with it: Bel-7402, 72 h. The method in brief: (§1)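 Cells were exposed to a range of test concentrations for 72 h and viability was read by MTT. IC50 values were taken from the concentration-response data, and means ± SD are from n = 3.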

Data set [5] deals with Bel-7402. The data set is described as follows: Antiproliferative activity against human Bel-7402 cells assessed as reduction in cell viability incubated for 72 hrs in presence of O2-Chloromethyl-1-( morpholin -1-yl)diazen-1-ium-1,2-diolate by MTT assay. It is filed as functional, cell-based. As to conditions: Bel-7402, 72 h.
Data set [6] relates to Bel-7402. As to the kind of experiment: Induction of cell cycle arrest in human Bel-7402 cells assessed as increase in accumulation in S phase incubated for 36 hrs by PI staining based flow cytometry analysis. It is filed as functional. The note with it: dose 0.625-2.5 µM.
Data set [7] has as its system Bel-7402. As to the kind of experiment: Induction of cell cycle arrest in human Bel-7402 cells assessed as accumulation in G1 phase at 1.25 uM incubated for 36 hrs by PI staining based flow cytometry analysis (reference value: 74.01 %). It is filed as functional. For orientation: Flow cytometry measures light scatter and fluorescence of single cells or particles in a stream.

In data set [8] the test system is Bel-7402. As to the kind of experiment: Induction of cell cycle arrest in human Bel-7402 cells assessed as accumulation in S phase at 2.5 uM incubated for 36 hrs by PI staining based flow cytometry analysis (reference value: 19.68 %). It is filed as functional.
The test system of another data set is A549. The data set is described as follows: Antiproliferative activity against human A549 cells assessed as reduction in cell viability incubated for 72 hrs by MTT assay. It is filed as functional, cell-based. The note with it: A549, 72 h. A digest of the protocol: as §1
The test system of data set [9] is Bel-7402. The data set is described as follows: Induction of apoptosis in human Bel-7402 cells assessed as apoptotic cells at 2.5 uM incubated for 36 hrs by Annexin V-FITC and PI staining based flow cytometry analysis (reference value: 6.20%). It is filed as functional.
For data set [10], the system named is Bel-7402. The data set is described as follows: Induction of cell cycle arrest in human Bel-7402 cells assessed as accumulation in G2 phase at 1.25 uM incubated for 36 hrs by PI staining based flow cytometry analysis (reference value: 6.31 %). It is filed as functional.
For data set [11], the system named is Bel-7402. As to the kind of experiment: Induction of cell cycle arrest in human Bel-7402 cells assessed as accumulation in G1 phase at 2.5 uM incubated for 36 hrs by PI staining based flow cytometry analysis (reference value: 74.01 %). It is filed as functional.
A further data set concerns HepG2. As to the kind of experiment: Antiproliferative activity against human HepG2 cells assessed as reduction in cell viability incubated for 72 hrs by MTT assay. It is filed as functional, cell-based. As to conditions: HepG2, 72 h. A digest of the protocol:
as §1

In data set [12] the test system is Bel-7402. As to the kind of experiment: Induction of cell cycle arrest in human Bel-7402 cells assessed as accumulation in G1 phase at 0.625 uM incubated for 36 hrs by PI staining based flow cytometry analysis (reference value: 74.01 %). It is filed as functional.
The next data set has as its system K562. As to the kind of experiment: Antiproliferative activity against human K562 cells assessed as reduction in cell viability incubated for 72 hrs by MTT assay. It is filed as functional, cell-based. The note with it: K562, 72 h. A digest of the protocol: as §1
In data set [13] the test system is Bel-7402. The data set is described as follows: Induction of cell cycle arrest in human Bel-7402 cells assessed as accumulation in G2 phase at 2.5 uM incubated for 36 hrs by PI staining based flow cytometry analysis (reference value: 6.31 %). It is filed as functional.
For data set [14], the system named is Bel-7402. As to the kind of experiment: Induction of cell cycle arrest in human Bel-7402 cells assessed as accumulation in G2 phase at 0.625 uM incubated for 36 hrs by PI staining based flow cytometry analysis (reference value: 6.31 %). It is filed as functional.
Data set [15] concerns Bel-7402. As to the kind of experiment: Induction of cell cycle arrest in human Bel-7402 cells assessed as accumulation in S phase at 0.625 uM incubated for 36 hrs by PI staining based flow cytometry analysis (reference value: 19.68 %). It is filed as functional.
For data set [16], the system named is Bel-7402. The data set is described as follows: Induction of cell cycle arrest in human Bel-7402 cells assessed as accumulation in S phase at 1.25 uM incubated for 36 hrs by PI staining based flow cytometry analysis (reference value: 19.68 %). It is filed as functional.
The test system of a further data set is HeLa. The data set is described as follows: Antiproliferative activity against human HeLa cells assessed as reduction in cell viability incubated for 72 hrs by MTT assay. It is filed as functional, cell-based. A digest of the protocol:
as §1

The structures appear in SMILES notation. Where a name gives a salt, the structure may show the parent alone.

By inhibition is commonly meant the relative decrease from the control value, in per cent. As a reminder, the IC50 is the concentration needed to halve the response being measured.

Take `C=C1C(=O)[C@]23[C@H](OC(=O)CCC(=O)OCO/N=[N+](\[O-])N4CCCC4)[C@H]1CC[C@H]2[C@@]12CO[C@@]3(O)[C@@H](O)[C@@H]1C(C)(C)CC[C@@H]2O`: the Drug metabolism entry in data set [1] is reported as “Metabolite_Detected”. Also, the inhibition at 1 µM in the data set with Bel-7402 [2] was 15.9%. The inhibition at 10 µM in the data set with Bel-7402 [3] stood at 93.2%. In addition, the IC50 with Bel-7402 [4] is 13.3 µM.

For the compound `C=C1C(=O)[C@]23[C@H](O)[C@H]1CC[C@H]2[C@@]12CO[C@]3(O)[C@@H](O)[C@@H]1C(C)(C)CC[C@@H]2O` [ORIDONIN], the inhibition at 1 µM in the data set on Bel-7402 [2] is 29.9%. Also, the inhibition at 10 µM in the data set on Bel-7402 [3] stood at 93.6%. The concentration for half-maximal inhibition (IC50) in the data set with Bel-7402 [4] is 7.12 µM.

With `C=C1C(=O)[C@]23[C@H](OC(=O)CCC(=O)O)[C@H]1CC[C@H]2[C@@]12CO[C@@]3(O)[C@@H](O)[C@@H]1C(C)(C)CCC2=O`, the concentration for half-maximal inhibition (IC50) with Bel-7402 [5] is 5.28 µM; with Bel-7402 [4] it was 9.07 µM.

Consider `C=C1C(=O)[C@]23[C@H](OC(=O)CCCC(=O)OCO/N=[N+](\[O-])N4CCCC4)[C@H]1CC[C@H]2[C@@]12CO[C@@]3(O)[C@@H](O)[C@@H]1C(C)(C)CCC2=O`, for which the Drug metabolism entry in data set [1] is on record as “Metabolite_Detected”. Besides, in the data set with Bel-7402 [2], the inhibition at 1 µM was 13.5%. For the same compound, in the data set with Bel-7402 [3], the inhibition at 10 µM is 93.9%. Moreover, the IC50 in the data set on Bel-7402 [4] was found to be 17 µM.

For `C=C1C(=O)[C@]23[C@H](OC(=O)CCC(=O)OCO/N=[N+](\[O-])N4CCCC4)[C@H]1CC[C@H]2[C@@]12CO[C@@]3(O)[C@@H](O)[C@@H]1C(C)(C)CCC2=O`, the inhibition at 1 µM in the data set on Bel-7402 [2] was 24.2%. In the data set with Bel-7402 [3], the inhibition at 10 µM came out at 93.6%. In addition, the IC50 in the data set on Bel-7402 [4] worked out at 14.6 µM.

Regarding `COc1cccc2c1C(=O)c1c(O)c3c(c(O)c1C2=O)C[C@@](O)(C(=O)CO)C[C@@H]3O[C@H]1C[C@H](N)[C@H](O)[C@H](C)O1` [DOXORUBICIN HYDROCHLORIDE], the IC50 in the data set with Bel-7402 [4] stood at 0.83 µM.

Take `C=C1C(=O)[C@]23[C@H](OC(=O)CCCC(=O)OCO/N=[N+](\[O-])N4CCOCC4)[C@H]1CC[C@H]2[C@@]12CO[C@@]3(O)[C@@H](O)[C@@H]1C(C)(C)CCC2=O`: the Activity result is “Dose-dependent effect” in the data set with Bel-7402 [6]; 66.35% in the data set with Bel-7402 [7]; 36.22% with Bel-7402 [8]; 51.91% with Bel-7402 [9]; 3.66% in the data set on Bel-7402 [10]; 58.98% in the data set with Bel-7402 [11]. Moreover, the Activity worked out at 68.47% in the data set on Bel-7402 [12]; 4.8% in the data set with Bel-7402 [13]; 5.1% in the data set on Bel-7402 [14]; 26.42% in the data set on Bel-7402 [15]; 29.99% in the data set on Bel-7402 [16]. Moreover, the Drug metabolism result in [1] is reported as “Metabolite_Detected”. The half-inhibitory concentration (IC50) with A549 stood at 1130 nM; with HepG2, 2570 nM; in the data set with K562 it was 8.48 µM; in the data set on Bel-7402 [4], 1.84 µM; with HeLa, 2460 nM. Also, the inhibition at 1 µM in the data set on Bel-7402 [2] worked out at 87.8%. In the data set with Bel-7402 [3], the inhibition at 10 µM is 93.9%.

As for `C=C1C(=O)[C@]23[C@H](OC(=O)CCCC(=O)OCO/N=[N+](\[O-])N4CCOCC4)[C@H]1CC[C@H]2[C@@]12CO[C@@]3(O)[C@@H](O)[C@@H]1C(C)(C)CC[C@@H]2O`, the inhibition at 1 µM with Bel-7402 [2] was determined as 83.8%. In the data set on Bel-7402 [3], the inhibition at 10 µM came out at 92.7%. Moreover, the 50% inhibitory concentration (IC50) in the data set on Bel-7402 [4] is 2.53 µM.

As for `C=C1C(=O)[C@]23[C@H](OC(=O)CCC(=O)OCO/N=[N+](\[O-])N4CCOCC4)[C@H]1CC[C@H]2[C@@]12CO[C@@]3(O)[C@@H](O)[C@@H]1C(C)(C)CC[C@@H]2OC(C)=O`, the inhibition at 1 µM in the data set on Bel-7402 [2] was 85.8%. For the same compound, the inhibition at 10 µM in the data set with Bel-7402 [3] was 94.5%. The IC50 with Bel-7402 [4] came out at 3.03 µM.

In the case of `C=C1C(=O)[C@]23[C@H](OC(=O)CCC(=O)OCO/N=[N+](\[O-])N4CCOCC4)[C@H]1CC[C@H]2[C@@]12CO[C@@]3(O)[C@@H](O)[C@@H]1C(C)(C)CCC2=O`, in the data set on Bel-7402 [2], the inhibition at 1 µM amounted to 71.3%. Besides, in the data set on Bel-7402 [3], the inhibition at 10 µM was found to be 93.1%. Moreover, in the data set on Bel-7402 [4], the concentration for half-maximal inhibition (IC50) was found to be 3.26 µM.

`C=C1C(=O)[C@]23[C@H](OC(=O)CCCC(=O)OCO/N=[N+](\[O-])N4CCCC4)[C@H]1CC[C@H]2[C@@]12CO[C@@]3(O)[C@@H](O)[C@@H]1C(C)(C)CC[C@@H]2O`: the inhibition at 1 µM in the data set on Bel-7402 [2] was found to be 26.1%. Further, in the data set on Bel-7402 [3], the inhibition at 10 µM came out at 93.4%. Also, the concentration for half-maximal inhibition (IC50) in the data set with Bel-7402 [4] came out at 10.9 µM.

Turning to `[O-]/[N+](=N\OCCl)N1CCOCC1`, the 50% inhibitory concentration (IC50) with Bel-7402 [4] was 24.6 µM.

For the compound `C=C1C(=O)[C@]23[C@H](OC(=O)CCC(=O)OCO/N=[N+](\[O-])N4CCOCC4)[C@H]1CC[C@H]2[C@@]12CO[C@@]3(O)[C@@H](O)[C@@H]1C(C)(C)CC[C@@H]2O`, the Drug metabolism result in data set [1] is “Metabolite_Detected”. Further, the inhibition at 1 µM in the data set on Bel-7402 [2] turned out to be 88.5%. In addition, the inhibition at 10 µM in the data set with Bel-7402 [3] was 93.3%. The IC50 in the data set on Bel-7402 [4] was found to be 2.75 µM.
